Reference: ChEMBL document CHEMBL2434884, “Natural product derived antiprotozoal agents: synthesis, biological evaluation, and structure-activity relationships of novel chromene and chromane derivatives” (J Med Chem, 2013)

Experiments:
[1] = Selectivity index, ratio of IC50 for rat L6 cells to ratio of IC50 for chloroquine/pyrimethamine-resistant erythrocytic form of Plasmodium falciparum K1; format: toxicity, cell-based; settings: read-out: Selectivity Index
Leishmania tarentolae [2] = assay: Antiprotozoal activity against promastigote form of Leishmania tarentolae P10 assessed as parasite growth inhibition after 48 hrs by MTT assay; format: functional, organism-based; settings: P10, 48 h
Summary of the method: (§1)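 Promastigotes of nonpathogenic lizard-infecting L. tarentolae strain P10, cultured in hemin-supplemented BHI medium; IC50 determined.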

[3] = Selectivity index, ratio of IC50 for rat L6 cells to ratio of IC50 for trypomastigote form of Trypanosoma brucei rhodesiense STIB 900; format: toxicity, cell-based; settings: read-out: Selectivity Index
[4] = system: Trypanosoma brucei rhodesiense; assay: Antiprotozoal activity against trypomastigote form of Trypanosoma brucei rhodesiense STIB 900 assessed as parasite growth inhibition; format: functional, organism-based
Plasmodium falciparum [5] = assay: Antiprotozoal activity against chloroquine/pyrimethamine-resistant erythrocytic form of Plasmodium falciparum K1 assessed as parasite growth inhibition; format: functional, organism-based
L6 = assay: Cytotoxicity against rat L6 cells; format: cell-based
Summary of the method: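 L6 rat skeletal myoblasts; cytotoxicity IC50 determined at the Swiss Tropical and Public Health Institute by an earlier standard protocol.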

[6] = Selectivity index, ratio of IC50 for rat L6 cells to ratio of IC50 for axenic amastigote form of Leishmania donovani MHOM/ET/67/L82; format: toxicity, cell-based; settings: read-out: Selectivity Index
Leishmania donovani [7] = assay: Antiprotozoal activity against axenic amastigote form of Leishmania donovani MHOM/ET/67/L82 assessed as parasite growth inhibition; format: functional, organism-based
Trypanosoma cruzi [8] = assay: Antiprotozoal activity against intracellular amastigote form of Trypanosoma cruzi Tulahuen C4 assessed as parasite growth inhibition; format: functional, organism-based
Plasmodium falciparum [9] = assay: Potency index, ratio of chloroquine IC50 to compound IC50 for chloroquine/pyrimethamine-resistant erythrocytic form of Plasmodium falciparum K1; format: functional
Leishmania donovani [10] = assay: Antiprotozoal activity against Leishmania donovani assessed as parasite growth inhibition
Leishmania tarentolae [11] = assay: Antiprotozoal activity against Leishmania tarentolae assessed as parasite growth inhibition; format: functional, organism-based; summary of the method: as §1
Trypanosoma cruzi [12] = assay: Antiprotozoal activity against Trypanosoma cruzi assessed as parasite growth inhibition; format: functional, organism-based
Summary of the method: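 T. cruzi intracellular amastigote stage, Tulahuen C4 strain; assayed at the Swiss Tropical and Public Health Institute by an earlier standard protocol.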

| IC50 (Trypanosoma cruzi [12]) [nM] | Structure (SMILES) | selectivity ratio [1] | IC50 (Leishmania tarentolae [2]) [µM] | selectivity ratio [3] | IC50 [4] [µM] | IC50 (Plasmodium falciparum [5]) [nM] | IC50 (L6) [µM] | selectivity ratio [6] | IC50 (Leishmania donovani [7]) [µM] | IC50 (Trypanosoma cruzi [8]) [µM] | Ratio IC50 (Plasmodium falciparum [9]) | IC50 (Leishmania donovani [10]) [nM] | IC50 (Leishmania tarentolae [11]) [nM] |
| --- | --- | --- | --- | --- | --- | --- | --- | --- | --- | --- | --- | --- | --- |
| – | COc1cc2c(cc1C(C)N[C@@H](C)c1ccccc1)C=CC(C)(C)O2 (stereo partly drawn) | 44.4 | 9.01 | 3.23 | 5.1 | 370 | 16.5 | – | – | – | – | – | – |
| – | COc1cc2c(cc1C(C)OCc1ccccc1)C=CC(C)(C)O2 (stereo not drawn) | 4.64 | 1.53 | 0.58 | 76.1 | 9480 | 43.9 | 2.1 | 21.2 | 45 | – | – | – |
| – | COc1cc2c(cc1C(C)NCCc1ccccc1)CCC(C)(C)O2 (stereo not drawn) | 5.8 | 126 | 3.48 | 4.15 | 2490 | 14.5 | 8.4 | 1.73 | 12.1 | – | – | – |
| – | COc1cc2c(cc1C(C)NCCc1ccccc1)C=CC(C)(C)O2 (stereo not drawn) | 6.34 | 1.04 | 6.93 | 2.22 | 2420 | 15.4 | 0.12 | 127 | 9.1 | – | – | – |
| – | COc1cc2c(cc1C(C)N(C)CCCc1ccccc1)C=CC(C)(C)O2 (stereo not drawn) | 13.5 | 9.01 | 5.12 | 3.17 | 1240 | 16.3 | 0.19 | 84.3 | 9.17 | – | – | – |
| – | COc1cc2c(cc1C(C)NC/C=C/c1ccccc1)C=CC(C)(C)O2 (stereo not drawn) | 3.32 | 3.26 | 2.5 | 5.84 | 4410 | 14.6 | 0.23 | 62.4 | 8.13 | – | – | – |
| – | COc1cc2c(cc1C(C)NC(=O)c1ccccc1)C=CC(C)(C)O2 (stereo not drawn) | 3.01 | 8.61 | 1.45 | 23.4 | 11500 | 34.8 | 1.3 | 26.3 | 36.8 | – | – | – |
| – | COc1cc2c(cc1C(C)N[C@H](C)c1ccccc1)C=CC(C)(C)O2 (stereo partly drawn) | 22.1 | 8.61 | 7.85 | 2.02 | 720 | 15.9 | – | – | – | – | – | – |
| – | CC(NCc1ccccc1)c1cc2c(cc1O)OC(C)(C)C=C2 (stereo not drawn) | 6760 | 12.4 | 17.7 | 6.18 | 20 | 109 | – | – | – | 10 | – | – |
| – | CCNC(C)c1cc2c(cc1OC)OC(C)(C)C=C2 (stereo not drawn) | 22 | 8.76 | 7.71 | 22.8 | 8120 | 176 | 0.48 | 365 | 91.5 | – | – | – |
| – | CCN(CC)CCCC(C)NC(C)c1cc2c(cc1OC)OC(C)(C)C=C2 (stereo not drawn) | 17.5 | 3.24 | 22.5 | 1.86 | 2390 | 41.9 | – | – | 35.5 | – | – | – |
| – | COc1cc2c(cc1C(C)N1CCCC1)C=CC(C)(C)O2 (stereo not drawn) | 10.8 | 18.6 | 4.31 | 41.1 | 16400 | 177 | 0.66 | 270 | 68.2 | – | – | – |
| – | COc1cc2c(cc1C(C)NCc1ccccc1)C=CC(C)(C)O2 (stereo not drawn) | 32.8 | 2.4 | 8.83 | 2.38 | 640 | 21 | 0.13 | 159 | 33.9 | – | – | – |
| – | CCCCCCCCCCCCCCCCOP(=O)([O-])OCC[N+](C)(C)C [MILTEFOSINE] | – | – | – | – | – | – | – | – | – | – | 361 | – |
| – | COc1cc2c(cc1C(C)NC(=O)Cc1ccccc1)C=CC(C)(C)O2 (stereo not drawn) | 2.79 | 7.69 | 0.83 | 103 | 31000 | 86.5 | 1.6 | 53.8 | 44.7 | – | – | – |
| – | COc1ccc(CNC(C)c2cc3c(cc2OC)OC(C)(C)C=C3)cc1 (stereo not drawn) | 16 | 9.8 | 6.13 | 2.42 | 930 | 14.9 | 0.07 | 225 | 33.1 | – | – | – |

| IC50 (Trypanosoma cruzi [12]) [nM] | Structure (SMILES) | selectivity ratio [1] | IC50 (Leishmania tarentolae [2]) [µM] | selectivity ratio [3] | IC50 [4] [µM] | IC50 (Plasmodium falciparum [5]) [nM] | IC50 (L6) [µM] | selectivity ratio [6] | IC50 (Leishmania donovani [7]) [µM] | IC50 (Trypanosoma cruzi [8]) [µM] | Ratio IC50 (Plasmodium falciparum [9]) | IC50 (Leishmania donovani [10]) [nM] | IC50 (Leishmania tarentolae [11]) [nM] |
| --- | --- | --- | --- | --- | --- | --- | --- | --- | --- | --- | --- | --- | --- |
| – | COc1cc2c(cc1C(C)NCCCCc1ccccc1)C=CC(C)(C)O2 (stereo not drawn) | 3.35 | 0.77 | 1.5 | 3.15 | 1410 | 4.73 | 0.07 | 71.7 | 4.19 | – | – | – |
| – | CC(NCCCc1ccccc1)c1cc2c(cc1O)OC(C)(C)C=C2 (stereo not drawn) | 1820 | 6.2 | 5.08 | 5.31 | 10 | 27 | – | – | – | 25 | – | – |
| – | COc1cc2c(cc1C(C)OCCc1ccccc1)C=CC(C)(C)O2 (stereo not drawn) | 2.08 | 1.17 | 0.69 | 180 | 59900 | 123 | 1.9 | 63.5 | 56.7 | – | – | – |
| – | COc1cc2c(cc1C(C)NCCCc1ccccc1)CCC(C)(C)O2 (stereo not drawn) | 1.23 | 129 | 1.15 | 2.27 | 2130 | 2.63 | – | – | 5.35 | – | – | – |
| – | COc1cc2c(cc1C(C)OC/C=C/c1ccccc1)C=CC(C)(C)O2 (stereo not drawn) | – | 0.86 | 0.68 | 94.7 | – | 64.4 | 2.8 | 23 | 73 | – | – | – |
| – | COc1cc2c(cc1C(C)NC(=O)/C=C/c1ccccc1)C=CC(C)(C)O2 (stereo not drawn) | – | 1.78 | 2.99 | 35.9 | – | 107 | 4.1 | 26.3 | 23.1 | – | – | – |
| – | COc1cc2c(cc1C(C)N1CCOCC1)C=CC(C)(C)O2 (stereo not drawn) | 15.9 | 12.4 | 1.63 | 96.2 | 9920 | 157 | 1.06 | 148 | 110 | – | – | – |
| – | CCCCNC(C)c1cc2c(cc1OC)OC(C)(C)CC2 (stereo not drawn) | 18.3 | – | 7.54 | 7.82 | 3220 | 59 | 5.5 | 10.8 | 38.4 | – | – | – |
| – | COc1cc2c(cc1C(C)NCC1CCCCC1)C=CC(C)(C)O2 (stereo not drawn) | 5.88 | 0.65 | 6.69 | 2.16 | 2460 | 14.5 | 0.1 | 139 | 12.9 | – | – | – |
| – | COc1cc2c(cc1C(C)NCCCCc1ccccc1)CCC(C)(C)O2 (stereo not drawn) | 3.94 | 90.6 | 2.87 | 1.84 | 1340 | 5.28 | 9.3 | 0.57 | 5.03 | – | – | – |
| – | COc1cc2c(cc1C(C)NCc1ccccc1)CCC(C)(C)O2 (stereo not drawn) | 10.1 | 270 | 3.08 | 4.98 | 1510 | 15.3 | 4.1 | 3.7 | 13.3 | – | – | – |
| – | CCCCNC(C)c1cc2c(cc1OC)OC(C)(C)C=C2 (stereo not drawn) | 12.6 | 6.25 | 6.41 | 8.19 | 4180 | 52.5 | – | – | 25.2 | – | – | – |
| – | N=C(N)c1ccc(OCCCCCOc2ccc(C(=N)N)cc2)cc1 [PENTAMIDINE] | – | – | – | – | – | – | – | – | – | – | – | 30 |
| – | C/C=C(/C)C(=O)OC(C)c1cc2c(cc1OC)OC(C)(C)C=C2 (stereo not drawn) | 7.35 | 21.3 | 0.89 | 157 | 18900 | 139 | 3 | 46.2 | 61.4 | – | – | – |
| 1570 | O=C(Cn1ccnc1[N+](=O)[O-])NCc1ccccc1 [BENZNIDAZOLE] | – | – | – | – | – | – | – | – | – | – | – | – |
| – | COc1cc2c(cc1C(C)NCCCc1ccccc1)C=CC(C)(C)O2 (stereo not drawn) | 1.27 | 0.22 | 1.05 | 1.03 | 850 | 1.08 | 0.01 | 101 | 13.6 | – | – | – |
